Source: ChEMBL document CHEMBL4308828, “Fragment Based Optimization of Metabotropic Glutamate Receptor 2 (mGluR2) Positive Allosteric Modulators in the Absence of Structural Information” (J Med Chem, 2018)
≈ marks a conversion by molar mass, not a printed value.

Columns and labels:
Mus musculus [1] = experiment: Antipsychotic activity in ip dosed ddY mouse assessed as inhibition of PCP-induced hyperlocomotion pretreated followed by PCP addition measured after 60 mins by passive infrared sensor method; format: functional
How it was run: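 Male ddY mice, 6 weeks old, acclimated 60 min in test cage, dosed i.p., then immediately PCP 2.5 mg/kg s.c.; locomotor activity recorded 60 min by passive infrared sensor system; ED50 reported.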

[2] = Unbound plasma concentration in mouse at 30 mg/kg, po; format: ADME, organism-based; settings: in vivo
How it was run: (§1)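 Mice dosed orally at 30 mg/kg; plasma, brain and unbound plasma concentrations measured.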

[3] = Intrinsic clearance in NMRI mouse liver microsomes at 2.5 uM; format: ADME, Microsome
How it was run: (§2)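 Liver microsomes (0.5 mg/mL) of human, Wistar rat or NMRI mouse; compound 2.5 μM initial, incubated for various times. Intrinsic clearance (mL/min·g liver) taken as rate of compound consumption under first-order conditions, Clint = Vmax/KM or V/S when S ≪ KM.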

[4] = Protein binding in rat plasma; format: ADME, cell-free; settings: read-out: PPB (converted)
Cytochrome P450 2D6 = Cytochrome P450 2D6 (Homo sapiens, UniProt P10635); experiment: Inhibition of CYP2D6 (unknown origin); format: ADME
Cytochrome P450 2D6, sequence (P10635 whole entry): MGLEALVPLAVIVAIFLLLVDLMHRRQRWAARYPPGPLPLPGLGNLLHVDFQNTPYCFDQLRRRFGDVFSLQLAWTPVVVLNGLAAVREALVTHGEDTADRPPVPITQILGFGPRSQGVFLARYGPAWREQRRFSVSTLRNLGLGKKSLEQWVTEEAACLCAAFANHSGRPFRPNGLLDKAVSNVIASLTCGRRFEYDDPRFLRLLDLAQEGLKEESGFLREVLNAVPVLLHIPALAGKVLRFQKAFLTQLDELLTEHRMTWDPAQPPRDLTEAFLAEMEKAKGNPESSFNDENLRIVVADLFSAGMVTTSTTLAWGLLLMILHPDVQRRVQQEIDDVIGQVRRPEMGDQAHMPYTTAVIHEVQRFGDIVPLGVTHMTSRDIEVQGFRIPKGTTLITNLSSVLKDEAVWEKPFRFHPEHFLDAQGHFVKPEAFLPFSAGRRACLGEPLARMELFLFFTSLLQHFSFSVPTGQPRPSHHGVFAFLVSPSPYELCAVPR

[5] = molecular target: T1, Nuclear receptor subfamily 1 group I member 2 (Homo sapiens, UniProt O75469); experiment: Activation of PXR (unknown origin) assessed as CYP induction; format: ADME
T1 sequence (O75469 whole entry): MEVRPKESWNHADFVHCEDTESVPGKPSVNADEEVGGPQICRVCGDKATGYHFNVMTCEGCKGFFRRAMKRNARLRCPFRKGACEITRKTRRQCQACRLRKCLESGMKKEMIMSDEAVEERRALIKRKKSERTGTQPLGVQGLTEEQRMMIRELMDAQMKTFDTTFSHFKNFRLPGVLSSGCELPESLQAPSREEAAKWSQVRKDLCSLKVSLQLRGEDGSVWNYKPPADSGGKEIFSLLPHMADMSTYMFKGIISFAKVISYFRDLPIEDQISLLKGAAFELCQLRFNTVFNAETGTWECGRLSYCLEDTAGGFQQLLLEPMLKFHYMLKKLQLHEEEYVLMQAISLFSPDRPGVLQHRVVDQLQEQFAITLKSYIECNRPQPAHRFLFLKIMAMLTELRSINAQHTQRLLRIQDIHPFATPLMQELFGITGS

Mus musculus [6] = experiment: Inhibition of DOI-induced head twitches in ip dosed ddY mouse pretreated for 20 mins followed by DOI addition measured after 8 mins; format: functional
How it was run: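 Male ddY mice, 6 weeks old, dosed i.p. 20 min before DOI 0.75 mg/kg s.c.; head twitches counted in transparent cylinder from 10 to 18 min after DOI.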

[7] = Lipophilicity, log D of the compound at pH 7.4; format: physicochemical; settings: buffer
Cytochrome P450 1A2 = molecular target: T2, Cytochrome P450 1A2 (Homo sapiens, UniProt P05177); experiment: Inhibition of CYP1A2 (unknown origin); format: ADME
T2 sequence (P05177 whole entry): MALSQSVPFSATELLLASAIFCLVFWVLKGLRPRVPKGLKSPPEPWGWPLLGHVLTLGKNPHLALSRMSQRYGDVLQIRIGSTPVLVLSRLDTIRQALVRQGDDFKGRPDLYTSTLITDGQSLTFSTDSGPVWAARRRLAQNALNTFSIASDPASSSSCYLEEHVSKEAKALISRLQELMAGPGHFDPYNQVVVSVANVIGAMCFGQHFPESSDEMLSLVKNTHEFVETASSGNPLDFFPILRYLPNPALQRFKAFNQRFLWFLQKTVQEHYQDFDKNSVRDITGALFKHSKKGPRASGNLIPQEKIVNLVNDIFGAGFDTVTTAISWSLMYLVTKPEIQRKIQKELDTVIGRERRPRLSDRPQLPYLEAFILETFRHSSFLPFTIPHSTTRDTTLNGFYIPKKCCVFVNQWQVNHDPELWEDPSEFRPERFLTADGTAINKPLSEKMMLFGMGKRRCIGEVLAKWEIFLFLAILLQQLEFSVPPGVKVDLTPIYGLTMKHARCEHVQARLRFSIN

[8] = Plasma concentration in mouse at 30 mg/kg, po; format: ADME, organism-based; settings: in vivo; how it was run: as §1
Cytochrome P450 3A4 = Cytochrome P450 3A4 (Homo sapiens, UniProt P08684); experiment: Inhibition of CYP3A4 (unknown origin); format: ADME
Cytochrome P450 3A4, sequence (P08684 whole entry): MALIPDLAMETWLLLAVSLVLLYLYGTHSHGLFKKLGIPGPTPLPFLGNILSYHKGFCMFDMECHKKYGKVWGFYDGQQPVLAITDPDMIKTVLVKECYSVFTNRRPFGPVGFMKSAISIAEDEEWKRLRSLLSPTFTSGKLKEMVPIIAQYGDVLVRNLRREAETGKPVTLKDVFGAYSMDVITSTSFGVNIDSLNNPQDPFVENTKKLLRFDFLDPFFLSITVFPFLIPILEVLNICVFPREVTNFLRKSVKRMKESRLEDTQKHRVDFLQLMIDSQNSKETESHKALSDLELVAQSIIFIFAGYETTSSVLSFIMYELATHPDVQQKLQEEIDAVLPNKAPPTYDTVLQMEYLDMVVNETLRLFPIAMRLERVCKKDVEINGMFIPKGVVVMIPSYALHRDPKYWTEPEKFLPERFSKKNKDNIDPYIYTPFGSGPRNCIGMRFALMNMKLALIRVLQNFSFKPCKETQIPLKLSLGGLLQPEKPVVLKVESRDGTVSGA

[9] = Intrinsic clearance in Wistar rat liver microsomes at 2.5 uM; format: ADME, Microsome; how it was run: as §2
[10] = Intrinsic clearance in human liver microsomes at 2.5 uM; format: ADME, Microsome; how it was run: as §2
[11] = Protein binding in mouse plasma; format: ADME, cell-free; settings: read-out: PPB (converted)
Cytochrome P450 2C9 = Cytochrome P450 2C9 (Homo sapiens, UniProt P11712); experiment: Inhibition of CYP2C9 (unknown origin); format: ADME
Cytochrome P450 2C9, sequence (P11712 whole entry): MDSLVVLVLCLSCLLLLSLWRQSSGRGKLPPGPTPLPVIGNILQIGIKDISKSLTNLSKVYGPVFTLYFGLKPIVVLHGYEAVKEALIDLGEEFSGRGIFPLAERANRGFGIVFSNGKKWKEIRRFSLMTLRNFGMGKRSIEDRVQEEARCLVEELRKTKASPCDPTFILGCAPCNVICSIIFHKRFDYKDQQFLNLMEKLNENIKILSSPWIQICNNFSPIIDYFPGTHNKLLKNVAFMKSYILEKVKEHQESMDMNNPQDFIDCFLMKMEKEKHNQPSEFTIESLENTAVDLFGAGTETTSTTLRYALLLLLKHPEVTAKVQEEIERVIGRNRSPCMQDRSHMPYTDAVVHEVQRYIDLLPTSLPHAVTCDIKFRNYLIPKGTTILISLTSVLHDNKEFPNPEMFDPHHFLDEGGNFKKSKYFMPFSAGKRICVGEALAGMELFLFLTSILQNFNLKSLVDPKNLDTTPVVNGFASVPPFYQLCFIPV

[12] = Drug uptake in mouse brain at 30 mg/kg, po; format: ADME, organism-based; settings: in vivo, read-out: Drug uptake; how it was run: as §1
[13] = molecular target: Metabotropic glutamate receptor 2 (Homo sapiens, UniProt Q14416); experiment: Positive allosteric modulation of human mGluR2 expressed in human Chem1 cells assessed as increase in glutamate-induced intracellular calcium influx preincubated for 30 mins followed by glutamate addition by calcium-5 dye based fluorometric assay; format: functional, cell-based
Metabotropic glutamate receptor 2, sequence (Q14416 whole entry): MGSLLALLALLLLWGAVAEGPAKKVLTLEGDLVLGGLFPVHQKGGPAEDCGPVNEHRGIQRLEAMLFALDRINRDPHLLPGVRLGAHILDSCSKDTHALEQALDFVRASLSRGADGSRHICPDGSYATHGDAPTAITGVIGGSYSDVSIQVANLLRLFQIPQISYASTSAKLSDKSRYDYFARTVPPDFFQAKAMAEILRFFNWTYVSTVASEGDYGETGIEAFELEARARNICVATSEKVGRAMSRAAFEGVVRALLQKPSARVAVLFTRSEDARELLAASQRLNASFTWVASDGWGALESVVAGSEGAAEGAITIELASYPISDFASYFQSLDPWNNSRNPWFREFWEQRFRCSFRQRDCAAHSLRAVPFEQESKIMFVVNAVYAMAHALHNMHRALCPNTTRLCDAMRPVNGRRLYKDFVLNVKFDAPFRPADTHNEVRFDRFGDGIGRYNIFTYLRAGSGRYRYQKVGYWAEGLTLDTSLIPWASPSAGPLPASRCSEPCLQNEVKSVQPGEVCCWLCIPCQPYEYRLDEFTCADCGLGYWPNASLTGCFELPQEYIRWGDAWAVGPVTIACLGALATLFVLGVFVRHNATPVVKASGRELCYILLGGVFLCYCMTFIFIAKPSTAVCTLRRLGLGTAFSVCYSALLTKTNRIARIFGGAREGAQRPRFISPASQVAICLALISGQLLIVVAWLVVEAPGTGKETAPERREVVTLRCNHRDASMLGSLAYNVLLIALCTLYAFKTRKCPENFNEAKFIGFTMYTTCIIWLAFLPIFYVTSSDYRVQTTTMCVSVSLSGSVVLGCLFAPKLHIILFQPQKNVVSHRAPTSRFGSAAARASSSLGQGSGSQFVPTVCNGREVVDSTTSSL
How it was run: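 Chem-1 cells stably expressing human mGlu2, 30000 cells/well, overnight at 37 °C. Loaded with Calcium 5 dye (30 min, 37 °C) in buffer with GPT/pyruvate, washed, then compound or vehicle 30 min at 37 °C. Glutamate at EC5-EC20 added after 20 s baseline; fluorescence 485/525 nm read 40 s. ΔF/F from multiple wells; sigmoid fits give EC50, three independent experiments. Final DMSO 1%.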

[14] = Kinetic aqueous solubility of the compound in pH 7.4 solution; format: physicochemical; settings: aqueous pH 7.4 solution, read-out: Kinetic_solubility
Homo sapiens = species on record: Homo sapiens; experiment: Binding affinity to sodium channel site 2 (unknown origin) at 10 uM relative to control
[15] = molecular target: T3, Androgen receptor (Homo sapiens) (UniProt P10275); experiment: Binding affinity to AR (unknown origin) at 10 uM relative to control
T3 sequence (whole entry): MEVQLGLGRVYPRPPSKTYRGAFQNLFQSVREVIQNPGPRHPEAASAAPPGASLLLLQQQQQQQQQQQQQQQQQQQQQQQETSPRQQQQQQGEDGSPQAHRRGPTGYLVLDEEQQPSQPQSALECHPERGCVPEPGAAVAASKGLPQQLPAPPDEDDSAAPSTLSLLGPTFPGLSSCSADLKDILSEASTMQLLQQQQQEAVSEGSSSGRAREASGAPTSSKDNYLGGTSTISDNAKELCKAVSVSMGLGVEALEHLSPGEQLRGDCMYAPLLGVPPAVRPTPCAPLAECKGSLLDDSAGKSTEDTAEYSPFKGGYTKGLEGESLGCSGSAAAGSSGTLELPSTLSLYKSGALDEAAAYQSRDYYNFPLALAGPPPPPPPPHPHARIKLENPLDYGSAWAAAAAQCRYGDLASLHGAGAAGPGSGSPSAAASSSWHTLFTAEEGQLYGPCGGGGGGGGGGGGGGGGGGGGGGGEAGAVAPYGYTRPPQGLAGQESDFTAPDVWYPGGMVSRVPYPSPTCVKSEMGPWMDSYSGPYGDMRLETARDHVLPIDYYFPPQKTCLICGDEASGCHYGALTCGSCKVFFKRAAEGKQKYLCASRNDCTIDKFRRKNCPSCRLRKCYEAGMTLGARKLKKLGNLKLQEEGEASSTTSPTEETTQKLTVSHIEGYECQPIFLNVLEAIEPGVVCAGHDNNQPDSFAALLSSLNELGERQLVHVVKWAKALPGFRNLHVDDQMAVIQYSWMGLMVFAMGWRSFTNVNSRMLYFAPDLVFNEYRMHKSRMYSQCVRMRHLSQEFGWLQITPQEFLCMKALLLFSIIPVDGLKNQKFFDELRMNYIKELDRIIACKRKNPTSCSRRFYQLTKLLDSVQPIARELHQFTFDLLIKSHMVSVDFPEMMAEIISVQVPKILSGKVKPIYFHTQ

Intrinsic clearance [3] [mL/min/g] | Intrinsic clearance [9] [mL/min/g] | Intrinsic clearance [10] [mL/min/g] | EC50 [13] [nM] | Compound | also measured
1.4 | 0.3 | 0.3 | 148 | FC(F)(F)c1cccc2c1nnn2CC1CC1 | ED50 (Mus musculus [1]): 57.6 mg/kg; Cp(f) [2]: 1.75 µM; fraction unbound [4]: 0.1; IC50 (Cytochrome P450 2D6): > 10000 nM; MEC [5]: 7 µM; ED50 (Mus musculus [6]): 29.7 mg/kg; logD [7]: 3.08; IC50 (Cytochrome P450 1A2): > 10000 nM; concentration [8]: 12.1 µM; IC50 (Cytochrome P450 3A4): > 10000 nM; fraction unbound [11]: 0.145; IC50 (Cytochrome P450 2C9): > 10000 nM; concentration [12]: 13.1 µM; solubility kinetic [14]: 409 µg/mL (≈ 1700 µM)
5.7 | 0.5 | 0.4 | 70 | Fc1cc(Br)c2nnn(CC3CC3)c2c1 | 
1 | 1 | 1.2 | 15 | Fc1ccc(Cn2nnc3c(Br)cccc32)cc1 | 
7.7 | 0.2 | 0.1 | 140 | FC(F)(F)c1cc(Br)c2nnn(CC3CC3)c2c1 | 
2.2 | 1 | 0.1 | 86 | Fc1ccc2nnn(Cc3ccc(-c4ccc(Cl)cc4F)nc3)c2c1 | 
15.3 | 2.3 | 0.6 | 50 | Brc1cc(Br)c2nnn(CC3CC3)c2c1 | 
3.8 | 0.4 | 0.1 | 6 | Fc1cc(Cl)ccc1-c1ccc(Cn2nnc3c(Br)cccc32)cn1 | ED50 (Mus musculus [1]): 47 mg/kg; Cp(f) [2]: 0.081 µM; concentration [8]: 20 µM; concentration [12]: 7.1 µM
1.6 | 2.3 | 0.8 | 141 | Fc1cc(Cl)ccc1-c1ccc(Cn2nnc3ccccc32)nc1 | 
11.4 | 1.1 | 0.5 | 60 | Clc1cc(Br)c2nnn(CC3CC3)c2c1 | 
2.3 | 6.4 | 0.9 | 71 | Fc1ccc(-c2ccc(Cn3nnc4ccccc43)cc2)c(F)c1 | 
11.4 | 14.6 | 7.9 | 30 | Brc1cccc2c1nnn2CC1CCCC1 | 
1.5 | 2.6 | 0.7 | 118 | Fc1ccc(-c2ccc(Cn3nnc4ccccc43)cc2)c(Cl)c1 | 
3.4 | 0.8 | 0.01 | 50 | Fc1cc(Cl)ccc1-c1ccc(Cn2nnc3ccccc32)cn1 | ED50 (Mus musculus [1]): > 100 mg/kg; Cp(f) [2]: 0.015 µM; fraction unbound [4]: 0.006; IC50 (Cytochrome P450 2D6): > 10000 nM; MEC [5]: 7.7 µM; Activity (Homo sapiens): 50%; Activity [15]: 77%; logD [7]: 5.48; IC50 (Cytochrome P450 1A2): > 10000 nM; concentration [8]: 2 µM; IC50 (Cytochrome P450 3A4): > 10000 nM; fraction unbound [11]: 0.008; IC50 (Cytochrome P450 2C9): 6600 nM; concentration [12]: 1.4 µM; solubility kinetic [14]: 3 µg/mL (≈ 8.86 µM)
0.7 | 0.5 | 0.1 | 68 | Fc1ccc2c(c1)nnn2Cc1ccc(-c2ccc(Cl)cc2F)nc1 | 
3 | 3.5 | 1.8 | 190 | Fc1ccc(Cn2nnc3c(Br)cccc32)c(Cl)c1 | 
3.8 | 1 | 0.2 | 70 | Clc1ccc(-c2ccc(Cn3nnc4ccccc43)cn2)cc1 | 
1.2 | 0.4 | 0.1 | 29 | Fc1cc(C(F)(F)F)ccc1-c1ccc(Cn2nnc3ccccc32)cc1 | 
7.7 | 0.8 | 4.7 | 270 | CCCn1nnc2c(Br)cccc21 | 
2 | 2.2 | 0.6 | 17 | Clc1ccc(Cn2nnc3c(Br)cccc32)cc1 | 
1.1 | 0.7 | 0.3 | 180 | Brc1ccc(Cn2nnc3c(Br)cccc32)nc1 | 
0.4 | 0.5 | 0 | 37 | FC(F)(F)c1ccc(-c2ccc(Cn3nnc4ccccc43)cc2)c(Cl)c1 | 
15.3 | 16.2 | 11.9 | 10 | Brc1cccc2c1nnn2CC1CCCCC1 | 
11.4 | 12.6 | 7.9 | 155 | c1ccc(-c2ccc(Cn3nnc4ccccc43)cc2)cc1 | 
